Hits are enriched below; roughly 2.9% of the tested compounds scored in any of these assays.
TCR-CD3 inh: human TCR-CD3 binding inhibition | inhibition, % at 9.4 µM | hit rate 0.37% among 360,000 | TAMRA-labeled TCR probe fluorescence, biochemical; in the data active = inhibition above about 19%;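 note: recombinant mutant TCR 2C K166C tagged with TAMRA read by polarization; 0% = receptor in buffer alone and 100% = receptor with positive control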
HTRA1 inhibitor: inhibitors of human serine peptidase HTRA1; Q92743; recombinant HTRA1, FP-rhodamine activity-based probe, fluorescence polarization; inhibition, % at 5.96 µM; hit rate 0.5% among 340,000; in the data active = inhibition above about 36%;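 note: 0% = enzyme with DMSO and 100% = wells lacking enzyme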
SIAE primary: blocks human sialic acid acetylesterase. hit rate 0.69% among 370,000. Q9HAT2. SIAE FP-Rh probe binding, fluorescence polarization. inhibition, % at 9.66 µM;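 active = inhibition above a cutoff: mean of compounds within the control limits plus 3 SD of those, cut at about 17% in these data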;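 note: 0% = plate median of compound wells and 100% = probe without SIAE protein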
PRMT1 FP inh: PRMT1 (human) inhibition, primary screen | Q99873 | AID 652257 | inhibition, % at 2.79 µM | hit rate 1.3% among 370,000 | recombinant PRMT1, activity-based probe fluorescence polarization;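 active = inhibition above about 21% made by adding two undisclosed values, limit read from the data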
ATG4B inhibitor: blocks human ATG4B protease cleavage of LC3 substrate; ATG4B cleavage of LC3-PLA2, NBD-HPC fluorescence, 1 h; inhibition, % at 8.33 µM; hit rate 0.51% among 340,000; AID 504462; in the data active = inhibition above about 40%
ABHD4 inh: ABHD4 (mouse) inhibition, primary FP screen | Q8VD66 | purified mABHD4, FP-Rh probe fluorescence polarization | inhibition, % at 8.92 µM | hit rate 0.54% among 370,000 | AID 720543;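 active = inhibition exceeding the mean over every tested compound plus 3 SD, cut at about 30% in these data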;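 note: 0% = plate median of compound wells and 100% = S159A mutant with DMSO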
Target sequence (Q8VD66 whole entry, looked up): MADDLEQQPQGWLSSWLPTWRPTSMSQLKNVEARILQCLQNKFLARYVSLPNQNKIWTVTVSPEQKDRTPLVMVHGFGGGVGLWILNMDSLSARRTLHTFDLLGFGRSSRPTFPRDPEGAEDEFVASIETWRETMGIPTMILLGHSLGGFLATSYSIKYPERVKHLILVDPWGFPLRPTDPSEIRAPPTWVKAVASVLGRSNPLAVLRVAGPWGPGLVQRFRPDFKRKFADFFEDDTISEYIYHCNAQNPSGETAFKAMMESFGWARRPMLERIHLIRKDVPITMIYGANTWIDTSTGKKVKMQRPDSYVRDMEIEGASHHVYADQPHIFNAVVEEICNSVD
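Assay system: mouse ABHD4 enzyme, wild type / Also added: fluorescent activity-based probe FP-Rh / Doses: single nominal dose of 8.92 µM, 0.89% DMSO final / Timing: 45 min compound pre-incubation plus 60 min probe step, 25 °C / Signal: FP readout, ex 525 nm / em 598 nm / Control set: S159A mutant/DMSO as 100%, compound-well median as 0%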
PRMT1 confirm: confirmation of human PRMT1 inhibitors; recombinant His-PRMT1, activity-based probe fluorescence polarization; shares compounds with PRMT1 FP inh; inhibition, % at 2.79 µM; hit rate 42% among 3,300;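 active = mean inhibition across replicates above the hit cutoff derived for the earlier primary screen, cut at about 22% in these data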
* marks the source's active call; other numbers are inactive results.

`COc1cc(N2CCOCC2)ccc1/C=C1\C(=O)NC(=O)N(C2CCCCC2)C1=O` gave TCR-CD3 inh -69, HTRA1 inhibitor -20, SIAE primary -10, PRMT1 FP inh 26*, ATG4B inhibitor -4, ABHD4 inh -83 and PRMT1 confirm 7.
C=CCCC(NC(=O)OCc1ccccc1)P(=O)(Oc1ccccc1)Oc1ccccc1 (configuration not stated) was read as SIAE primary -2, PRMT1 FP inh 3 and ABHD4 inh -8.
O=C1NC(=O)C(=Cc2ccc(SC3CCCCC3)o2)C(=O)N1 was read as TCR-CD3 inh -2, HTRA1 inhibitor -2, SIAE primary -6, PRMT1 FP inh 26*, ATG4B inhibitor 23, ABHD4 inh 9 and PRMT1 confirm 4.
Cc1ccc(CN2CCSc3ccc(C(=O)N4CCC5(CC4)OCCO5)cc32)cc1 was read as TCR-CD3 inh -3, HTRA1 inhibitor 2, SIAE primary 3, PRMT1 FP inh 1, ATG4B inhibitor -9 and ABHD4 inh 2.
Screening CC1CN1P(=S)(c1ccccc1)N1CC1C (configuration not stated) returned TCR-CD3 inh -2, HTRA1 inhibitor 1, SIAE primary 2, PRMT1 FP inh 36*, ATG4B inhibitor -2, ABHD4 inh 7 and PRMT1 confirm 3.
`OC1CN2CCC(O)C2C(O)C1O` (configuration not stated) gave TCR-CD3 inh 8, SIAE primary 11, PRMT1 FP inh -1 and ABHD4 inh -3.
Screening O=C(O)c1ccccc1-c1ccc(C=C2C(=O)N(c3ccccc3)C(=S)N(c3ccccc3)C2=O)o1 returned TCR-CD3 inh -6, HTRA1 inhibitor -12, SIAE primary 2, PRMT1 FP inh 39*, ATG4B inhibitor 1, ABHD4 inh 8 and PRMT1 confirm 59*.
`O=CC(Br)P(=O)(N1CCOCC1)N1CCOCC1` (configuration not stated) gave TCR-CD3 inh -1, SIAE primary 0, PRMT1 FP inh 26*, ATG4B inhibitor 6, ABHD4 inh -2 and PRMT1 confirm 31*.
For COC(=O)[C@H]1C[C@@]2(C)c3ccccc3N[C@H]2N1 the results were SIAE primary 3, PRMT1 FP inh 2 and ABHD4 inh 0.
Screening C=C1C(=O)OC2CC3(C)OC3C3OC3C3=CC(OC3=O)C12 (configuration not stated) returned TCR-CD3 inh 1, SIAE primary 6, PRMT1 FP inh 44*, ABHD4 inh -5 and PRMT1 confirm 40*.
CCOC(=O)c1cc(C)sc1/N=C/C1C(=O)NC(=S)NC1=O was read as TCR-CD3 inh -18, HTRA1 inhibitor -6, SIAE primary -12, PRMT1 FP inh 86*, ATG4B inhibitor 11, ABHD4 inh -10 and PRMT1 confirm 9.
For CNS(=O)(=O)c1ccc(-c2ccc(C=C3C(=O)NC(=O)NC3=O)o2)cc1 the results were TCR-CD3 inh -5, HTRA1 inhibitor -6, SIAE primary -11, PRMT1 FP inh 4, ATG4B inhibitor 3 and ABHD4 inh 1.
Cc1ccc(C2=NN(CCC(=O)N3CCC4(CC3)OCCO4)C(=O)CC2)cc1 was read as TCR-CD3 inh -2, HTRA1 inhibitor 8, SIAE primary 0, PRMT1 FP inh -3, ATG4B inhibitor 0 and ABHD4 inh 5.
Screening Nc1c(C(=O)NCCN2CCOCC2)c2nc3ccccc3nc2n1Cc1ccco1 returned TCR-CD3 inh 2, HTRA1 inhibitor 2, SIAE primary -5, PRMT1 FP inh 8, ATG4B inhibitor -3 and ABHD4 inh -2.
`CCN(CC)c1ccc(/C=C2/C(=O)NC(=O)N(CC3CCCO3)C2=O)cc1` (configuration not stated) gave TCR-CD3 inh -63, HTRA1 inhibitor 2, SIAE primary -38, PRMT1 FP inh 7, ATG4B inhibitor -5 and ABHD4 inh 2.
Screening N#CSCC(=O)N1c2ccccc2CCc2ccccc21 returned TCR-CD3 inh 1, HTRA1 inhibitor -1, SIAE primary 1, PRMT1 FP inh 58*, ATG4B inhibitor -32, ABHD4 inh 0 and PRMT1 confirm 50*.
